In ChEMBL document CHEMBL1136721, “QSAR and classification of murine and human soluble epoxide hydrolase inhibition by urea-like compounds” (J Med Chem, 2003):

What was measured:
[1] = biological target: T1, Bifunctional epoxide hydrolase 2 (Homo sapiens, UniProt P34913); test: Inhibitory activity against human soluble epoxide hydrolase; N/A = could not be determined because of above the highest concentration (500 uM) of inhibitor tested.
T1 sequence (P34913 whole entry): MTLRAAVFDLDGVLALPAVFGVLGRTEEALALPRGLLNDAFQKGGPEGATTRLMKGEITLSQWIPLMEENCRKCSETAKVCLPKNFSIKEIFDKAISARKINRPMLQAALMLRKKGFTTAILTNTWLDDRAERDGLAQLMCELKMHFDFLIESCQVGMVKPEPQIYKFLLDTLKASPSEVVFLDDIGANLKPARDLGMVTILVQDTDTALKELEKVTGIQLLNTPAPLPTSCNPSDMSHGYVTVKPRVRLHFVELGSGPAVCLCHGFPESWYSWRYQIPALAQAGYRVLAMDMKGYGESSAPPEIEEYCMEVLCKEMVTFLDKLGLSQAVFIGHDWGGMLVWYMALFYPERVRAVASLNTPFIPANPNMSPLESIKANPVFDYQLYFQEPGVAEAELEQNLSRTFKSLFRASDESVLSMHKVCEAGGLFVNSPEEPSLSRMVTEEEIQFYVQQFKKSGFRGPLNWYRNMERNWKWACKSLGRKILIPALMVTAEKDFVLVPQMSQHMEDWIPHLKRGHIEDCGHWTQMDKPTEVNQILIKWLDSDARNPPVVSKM
Procedure, shortened: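 Recombinant human sEH made in baculovirus and affinity-purified (at least 97% pure, no detectable esterase or glutathione transferase activity). 0.20 µM enzyme preincubated with inhibitor for 5 min at 30 °C in pH 7.4 sodium phosphate buffer. Substrate: 40 µM racemic 4-nitrophenyl-trans-2,3-epoxy-3-phenylpropyl carbonate. 4-Nitrophenolate read at 405 nm over 1 min. Triplicate runs; top concentration 500 µM. IC50 by regression of at least five points, with at least two on each side in the linear region.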

[2] = biological target: T2, Bifunctional epoxide hydrolase 2 (Mus musculus, UniProt P34914); test: Inhibitory activity against murine soluble epoxide hydrolase; N/A = could not be determined because of above the highest concentration (500 uM) of inhibitor tested.
T2 sequence (P34914 whole entry): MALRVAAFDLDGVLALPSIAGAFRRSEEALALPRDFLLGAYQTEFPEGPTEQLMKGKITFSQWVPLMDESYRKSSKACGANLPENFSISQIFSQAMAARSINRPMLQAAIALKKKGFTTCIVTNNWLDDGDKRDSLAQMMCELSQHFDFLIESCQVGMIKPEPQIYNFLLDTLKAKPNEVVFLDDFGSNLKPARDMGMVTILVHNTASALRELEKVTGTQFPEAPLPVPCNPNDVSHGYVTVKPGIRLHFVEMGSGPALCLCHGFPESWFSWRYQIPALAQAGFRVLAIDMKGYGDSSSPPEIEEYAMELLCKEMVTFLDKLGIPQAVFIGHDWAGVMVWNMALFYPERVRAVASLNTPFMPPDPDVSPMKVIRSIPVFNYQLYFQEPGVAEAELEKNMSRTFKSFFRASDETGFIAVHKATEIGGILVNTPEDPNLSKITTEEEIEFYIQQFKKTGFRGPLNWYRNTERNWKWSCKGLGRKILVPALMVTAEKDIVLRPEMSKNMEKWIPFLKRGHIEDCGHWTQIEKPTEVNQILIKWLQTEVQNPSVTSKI
Procedure, shortened: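 Mouse sEH expressed in baculovirus and affinity-purified (at least 97% pure by SDS-PAGE, no esterase or glutathione transferase activity). 0.10 µM enzyme held with inhibitor 5 min at 30 °C in pH 7.4 sodium phosphate buffer. Then 40 µM racemic 4-nitrophenyl-trans-2,3-epoxy-3-phenylpropyl carbonate added; 4-nitrophenolate followed at 405 nm for 1 min. Done in triplicate up to 500 µM inhibitor. IC50 regressed from at least five points bracketing the midpoint.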

SMILES | IC50 [1] | IC50 [2]
CCCCCCNC(=O)NC | Not Active | 
CN(C)C(=O)N(CCCCCC(=O)O)c1ccc(Cl)c(Cl)c1 | Not Active | Not Active
